Consider four compounds from ChEMBL document CHEMBL4837191, “Prenylated Coumaric Acids from Artemisia scoparia Beneficially Modulate Adipogenesis” (J Nat Prod, 2021).

What all share (type): functional, cell-based
Assay [1] has as its system 3T3-L1. As to the kind of experiment: Induction of adipogenic differentiation in mouse 3T3-L1 cells assessed as increase in PPARgamma mRNA expression by RT-PCR analysis. Particulars: dose 2.5-25 µM. The method in brief: (§1)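 3T3-L1 preadipocytes induced 2 days post-confluence with half-strength MDI (IBMX, DEX, insulin in high-glucose DMEM + 10% FBS); compound (2.5, 10, 25 µM, DMSO 1,000× stocks) added at induction and at day-3 feeding (DMEM + 10% FBS, 0.43 µM insulin). RNA harvested 4 days post-MDI; reverse-transcription qPCR, normalized to Nono; compared with DMSO controls.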

Assay [2] concerns 3T3-L1. As to the kind of experiment: Inhibition of TNF-alpha induced lipolysis in mouse 3T3-L1 adipocytes assessed as reduction in glycerol release at 2.5 to 25 uM measured after 4 hrs by glycerol reagent based assay. Particulars: dose 2.5-25 µM. The method in brief:
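Mature 3T3-L1 adipocytes (full MDI: 0.5 mM IBMX, 1 µM DEX, 1.72 µM insulin), refed day 6, then compound (2.5, 10, 25 µM) or DMSO for 3 days. Overnight 0.75 nM TNFα (or BSA/PBS vehicle), then 4 h in low-glucose DMEM + 2% BSA with TNFα. Medium glycerol by Free Glycerol Reagent, normalized to BCA lysate protein.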

Assay [3] concerns 3T3-L1. The experiment in a line: Induction of adipogenic differentiation in mouse 3T3-L1 cells assessed as increase in FABP4 mRNA expression by RT-PCR analysis. Particulars: dose 2.5-25 µM. The method in brief: as §1
Assay [4] relates to 3T3-L1. As to the kind of experiment: Induction of adipogenic differentiation in mouse 3T3-L1 cells at 2.5 to 25 uM measured after 4 days by Oil Red O staining. Particulars: dose 2.5-25 µM, time 4.0 day.
Assay [5] deals with 3T3-L1. The experiment in a line: Induction of adipogenic differentiation in mouse 3T3-L1 cells assessed as increase in AdipoQ mRNA expression by RT-PCR analysis. Particulars: dose 2.5-25 µM. The method in brief:
as §1

Activity calls are given as the source filed them. The rule behind the calls is not given here.

For `CC(=O)OC/C(C)=C\Cc1cc(/C=C/C(=O)O)cc(C/C=C(/C)CO)c1O`, the outcome in assay [1], in assay [3], in assay [4] and in assay [5] was Active. Further, the inhibition entry in assay [2] was “Active”.
As for `CC(=O)OC/C(C)=C\Cc1cc(/C=C\C(=O)O)cc(C/C=C(/C)CO)c1O`, the result in assay [1], in assay [3], in assay [4] and in assay [5] was Active. In addition, in assay [2], the inhibition entry was “Active”.
As to `CC(C)=CCc1cc(/C=C/C(=O)O)cc(C/C=C(\C)CO)c1O`, the outcome in assay [1], in assay [3], in assay [4] and in assay [5] was Active. Moreover, in assay [2], the inhibition entry is “inactive”.
For `CC(C)=CCc1cc(/C=C/C(=O)O)cc(C/C=C(/C)CO)c1O`, the inhibition entry in assay [2] is “inactive”. Further, the result in assay [4] was Active.
